Measurements taken from ChEMBL document CHEMBL5036335, “Functional Characterization of the Nemertide α Family of Peptide Toxins” (J Nat Prod, 2021).

What was measured:
[1] = Toxicity in Artemia salina assessed as mortality incubated for 24 hrs in dark by microwell assay; type: organism-based
How it was run: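 Nauplii hatched from cysts in aerated artificial seawater (33 g/L), harvested at 24 h, RT. Peptide at 0.003–300 μM in water, in duplicate wells with water control, plus 10–15 nauplii in salt water. Dead and immobilized nauplii counted under a microscope, then the rest killed with MeOH and all counted. % dead or immobilized per well; EC50 by nonlinear regression.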

[2] = molecular target: Sodium channel protein type 1 subunit alpha (Homo sapiens, UniProt P35498); assay: Modulator activity at human Nav1.1 expressed in Xenopus laevis oocytes assessed as elicitation in sodium current measured after 1 to 4 days by two-electrode voltage clamp assay; type: cell-based, Oocyte
How it was run: (§1)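 Channel cRNA, with auxiliary subunits rβ1, hβ1 or TipE, transcribed from linearized plasmids; 50 nL of 1 ng/nL injected into stage V–VI X. laevis oocytes, kept in 96 mM NaCl, 2 mM KCl, 1.8 mM CaCl2, 2 mM MgCl2, 5 mM HEPES pH 7.4 with gentamycin. Two-electrode voltage clamp at 18–22 °C in same bath solution; 3 M KCl electrodes of 0.8–1.5 MΩ; currents filtered at 1 kHz, sampled at 20 kHz. EC50 from Hill equation fit.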

[3] = molecular target: Sodium channel protein type 2 subunit alpha (Rattus norvegicus, UniProt P04775); assay: Modulator activity at rat Nav1.2 expressed in Xenopus laevis oocytes assessed as elicitation in sodium current measured after 1 to 4 days by two-electrode voltage clamp assay; type: cell-based, Oocyte; how it was run: as §1
[4] = molecular target: Sodium channel protein type 5 subunit alpha (Homo sapiens, UniProt Q14524); assay: Modulator activity at human Nav1.5 expressed in Xenopus laevis oocytes assessed as elicitation in sodium current measured after 1 to 4 days by two-electrode voltage clamp assay; type: cell-based, Oocyte; how it was run: as §1
[5] = molecular target: Sodium channel protein type 9 subunit alpha (Homo sapiens, UniProt Q15858); assay: Modulator activity at human Nav1.7 expressed in Xenopus laevis oocytes assessed as elicitation in sodium current measured after 1 to 4 days by two-electrode voltage clamp assay; type: cell-based, Oocyte; how it was run: as §1
[6] = Modulator activity at german cockroach Nav1 expressed in Xenopus laevis oocytes assessed as elicitation in sodium current measured after 1 to 4 days by two-electrode voltage clamp assay; type: cell-based; details: Blattella germanica, Oocyte; how it was run: as §1
[7] = molecular target: Sodium channel protein type 4 subunit alpha (Rattus norvegicus, UniProt P15390); assay: Modulator activity at rat Nav1.4 expressed in Xenopus laevis oocytes assessed as elicitation in sodium current measured after 1 to 4 days by two-electrode voltage clamp assay; type: cell-based, Oocyte; how it was run: as §1
[8] = molecular target: Sodium channel protein type 8 subunit alpha (Mus musculus, UniProt Q9WTU3); assay: Modulator activity at mouse Nav1.6 expressed in Xenopus laevis oocytes assessed as elicitation in sodium current measured after 1 to 4 days by two-electrode voltage clamp assay; type: cell-based, Oocyte; how it was run: as §1
[9] = molecular target: Sodium channel protein type 10 subunit alpha (Rattus norvegicus, UniProt Q62968); assay: Modulator activity at rat Nav1.8 expressed in Xenopus laevis oocytes assessed as elicitation in sodium current measured after 1 to 4 days by two-electrode voltage clamp assay; type: cell-based; details: oocyte
How it was run: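 Channel cRNA transcribed from linearized plasmid; 50 nL at 1 ng/nL injected into stage V–VI oocytes. Oocytes held in 96 mM NaCl, 2 mM KCl, 1.8 mM CaCl2, 2 mM MgCl2, 5 mM HEPES pH 7.4 with gentamycin. TEVC at 18–22 °C in the same solution, electrodes 3 M KCl, 0.8–1.5 MΩ. Currents filtered 1 kHz, sampled 20 kHz. EC50 from Hill equation fit.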

[10] = molecular target: Sodium channel protein type 3 subunit alpha (Rattus norvegicus, UniProt P08104); assay: Modulator activity at rat Nav1.3 expressed in Xenopus laevis oocytes assessed as elicitation in sodium current measured after 1 to 4 days by two-electrode voltage clamp assay; type: cell-based, Oocyte; how it was run: as §1

Sodium channel protein type 5 subunit alpha, sequence (Q14524 whole entry): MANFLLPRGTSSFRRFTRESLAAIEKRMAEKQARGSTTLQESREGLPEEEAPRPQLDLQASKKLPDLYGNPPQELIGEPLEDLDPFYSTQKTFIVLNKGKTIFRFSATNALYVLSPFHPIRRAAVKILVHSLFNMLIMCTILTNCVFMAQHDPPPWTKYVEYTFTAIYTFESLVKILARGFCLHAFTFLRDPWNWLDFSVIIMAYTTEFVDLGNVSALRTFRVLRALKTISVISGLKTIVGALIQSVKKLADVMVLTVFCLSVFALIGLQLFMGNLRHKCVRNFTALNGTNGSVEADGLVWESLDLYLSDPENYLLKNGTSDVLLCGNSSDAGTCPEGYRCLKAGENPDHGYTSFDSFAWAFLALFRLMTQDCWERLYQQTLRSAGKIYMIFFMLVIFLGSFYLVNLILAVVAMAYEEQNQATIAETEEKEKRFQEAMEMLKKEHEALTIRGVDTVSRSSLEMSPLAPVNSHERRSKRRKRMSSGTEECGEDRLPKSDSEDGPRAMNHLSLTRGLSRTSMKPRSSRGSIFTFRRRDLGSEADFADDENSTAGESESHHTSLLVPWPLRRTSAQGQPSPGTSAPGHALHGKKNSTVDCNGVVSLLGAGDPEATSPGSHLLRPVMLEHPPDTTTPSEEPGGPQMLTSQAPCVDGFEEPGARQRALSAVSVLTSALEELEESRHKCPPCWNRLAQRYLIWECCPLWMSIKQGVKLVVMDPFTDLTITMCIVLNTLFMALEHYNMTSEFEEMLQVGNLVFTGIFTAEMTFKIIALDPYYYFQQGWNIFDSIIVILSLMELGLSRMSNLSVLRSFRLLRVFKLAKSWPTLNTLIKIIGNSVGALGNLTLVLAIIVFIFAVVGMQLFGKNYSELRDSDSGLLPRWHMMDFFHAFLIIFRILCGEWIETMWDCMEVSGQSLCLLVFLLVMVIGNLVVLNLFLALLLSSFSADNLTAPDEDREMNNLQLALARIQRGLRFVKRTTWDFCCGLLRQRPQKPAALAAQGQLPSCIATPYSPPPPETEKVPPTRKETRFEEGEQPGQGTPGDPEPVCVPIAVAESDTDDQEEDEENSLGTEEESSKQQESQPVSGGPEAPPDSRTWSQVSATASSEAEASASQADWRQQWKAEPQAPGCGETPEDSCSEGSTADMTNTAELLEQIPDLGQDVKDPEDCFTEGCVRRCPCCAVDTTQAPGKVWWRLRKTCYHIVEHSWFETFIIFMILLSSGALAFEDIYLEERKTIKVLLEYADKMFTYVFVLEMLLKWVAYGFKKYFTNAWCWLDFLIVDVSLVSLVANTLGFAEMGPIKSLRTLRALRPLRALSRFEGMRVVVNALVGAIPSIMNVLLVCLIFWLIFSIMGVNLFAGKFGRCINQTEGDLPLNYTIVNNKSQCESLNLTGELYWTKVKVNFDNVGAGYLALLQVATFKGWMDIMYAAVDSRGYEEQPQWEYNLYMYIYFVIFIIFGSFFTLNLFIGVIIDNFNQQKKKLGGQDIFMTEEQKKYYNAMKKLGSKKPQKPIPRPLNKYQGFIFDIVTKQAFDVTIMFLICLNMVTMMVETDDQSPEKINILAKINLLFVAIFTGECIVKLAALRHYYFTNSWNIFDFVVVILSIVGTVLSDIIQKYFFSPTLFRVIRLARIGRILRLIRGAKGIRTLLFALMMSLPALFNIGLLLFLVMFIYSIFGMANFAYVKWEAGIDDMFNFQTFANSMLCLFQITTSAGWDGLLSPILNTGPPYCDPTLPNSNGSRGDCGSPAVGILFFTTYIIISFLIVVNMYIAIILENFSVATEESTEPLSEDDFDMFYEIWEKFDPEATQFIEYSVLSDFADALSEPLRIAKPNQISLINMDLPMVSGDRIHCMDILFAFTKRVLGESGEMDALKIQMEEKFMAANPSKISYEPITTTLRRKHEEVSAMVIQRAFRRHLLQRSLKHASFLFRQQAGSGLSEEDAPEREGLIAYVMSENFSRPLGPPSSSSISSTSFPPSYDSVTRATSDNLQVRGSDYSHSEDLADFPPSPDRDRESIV
Sodium channel protein type 2 subunit alpha, sequence (P04775 whole entry): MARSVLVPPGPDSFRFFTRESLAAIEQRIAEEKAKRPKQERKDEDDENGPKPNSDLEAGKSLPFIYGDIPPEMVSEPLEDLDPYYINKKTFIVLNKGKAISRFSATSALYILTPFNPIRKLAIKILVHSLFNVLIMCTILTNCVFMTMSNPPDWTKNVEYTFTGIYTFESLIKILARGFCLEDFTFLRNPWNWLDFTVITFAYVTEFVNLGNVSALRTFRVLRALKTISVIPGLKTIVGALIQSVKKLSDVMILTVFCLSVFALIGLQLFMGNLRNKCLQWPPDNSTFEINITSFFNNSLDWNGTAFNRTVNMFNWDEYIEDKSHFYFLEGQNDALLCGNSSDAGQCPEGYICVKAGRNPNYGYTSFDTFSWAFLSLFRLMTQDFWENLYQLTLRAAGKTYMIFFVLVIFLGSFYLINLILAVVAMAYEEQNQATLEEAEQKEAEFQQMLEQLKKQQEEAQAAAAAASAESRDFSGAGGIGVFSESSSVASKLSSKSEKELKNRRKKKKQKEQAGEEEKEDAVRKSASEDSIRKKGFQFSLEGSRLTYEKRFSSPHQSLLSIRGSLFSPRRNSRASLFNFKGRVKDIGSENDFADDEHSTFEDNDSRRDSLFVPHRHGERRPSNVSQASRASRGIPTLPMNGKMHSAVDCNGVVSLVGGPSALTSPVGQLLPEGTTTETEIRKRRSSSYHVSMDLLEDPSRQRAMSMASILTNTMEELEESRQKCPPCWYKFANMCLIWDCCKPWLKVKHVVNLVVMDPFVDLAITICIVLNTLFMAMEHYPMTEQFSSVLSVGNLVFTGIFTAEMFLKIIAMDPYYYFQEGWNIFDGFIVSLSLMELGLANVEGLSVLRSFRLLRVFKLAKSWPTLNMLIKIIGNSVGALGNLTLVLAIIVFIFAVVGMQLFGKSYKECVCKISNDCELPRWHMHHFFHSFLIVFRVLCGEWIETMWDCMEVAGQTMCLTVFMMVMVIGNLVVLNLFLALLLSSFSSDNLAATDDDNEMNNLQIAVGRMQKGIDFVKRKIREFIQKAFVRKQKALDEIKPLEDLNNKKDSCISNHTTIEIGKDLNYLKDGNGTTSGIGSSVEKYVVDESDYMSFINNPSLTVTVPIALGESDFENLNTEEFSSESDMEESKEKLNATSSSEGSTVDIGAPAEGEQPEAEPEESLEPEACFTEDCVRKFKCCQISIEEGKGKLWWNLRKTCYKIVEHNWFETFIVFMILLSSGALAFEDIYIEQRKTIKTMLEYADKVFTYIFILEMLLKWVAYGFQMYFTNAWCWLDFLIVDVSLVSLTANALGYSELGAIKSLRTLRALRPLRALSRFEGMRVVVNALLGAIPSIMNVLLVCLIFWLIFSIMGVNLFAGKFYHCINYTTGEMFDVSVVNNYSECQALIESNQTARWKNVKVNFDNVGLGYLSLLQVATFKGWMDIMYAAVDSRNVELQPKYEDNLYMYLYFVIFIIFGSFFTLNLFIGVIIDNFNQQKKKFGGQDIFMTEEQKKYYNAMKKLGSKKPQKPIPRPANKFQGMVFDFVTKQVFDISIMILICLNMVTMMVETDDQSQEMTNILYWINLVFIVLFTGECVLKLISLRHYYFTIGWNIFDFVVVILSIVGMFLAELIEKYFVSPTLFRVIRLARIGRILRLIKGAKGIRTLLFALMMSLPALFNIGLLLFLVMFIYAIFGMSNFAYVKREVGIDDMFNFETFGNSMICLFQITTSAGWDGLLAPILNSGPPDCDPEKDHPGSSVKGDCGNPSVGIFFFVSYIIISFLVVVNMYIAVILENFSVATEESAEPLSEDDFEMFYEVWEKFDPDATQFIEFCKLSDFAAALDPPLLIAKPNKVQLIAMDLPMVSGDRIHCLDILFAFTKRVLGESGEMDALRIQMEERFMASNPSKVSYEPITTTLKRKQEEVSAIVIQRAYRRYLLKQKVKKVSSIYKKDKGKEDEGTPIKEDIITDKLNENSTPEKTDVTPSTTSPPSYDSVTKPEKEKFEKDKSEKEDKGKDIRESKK

Compound: CC[C@H](C)[C@@H]1NC(=O)[C@@H](NC(=O)CN)CSSC[C@@H]2NC(=O)[C@@H]3CSSC[C@@H](C(=O)N[C@@H](CC(N)=O)C(=O)N4C[C@@H](O)C[C@H]4C(=O)N4C[C@@H](O)C[C@H]4C(=O)N[C@@H](CC(N)=O)C(=O)N[C@@H](CCC(N)=O)C(=O)O)NC(=O)[C@H](CCCCN)NC(=O)[C@H](Cc4ccccc4)NC(=O)[C@H](CC(N)=O)NC(=O)[C@H](Cc4c[nH]c5ccccc45)NC(=O)CNC(=O)[C@H](CSSC[C@H](NC(=O)[C@H](Cc4ccccc4)NC(=O)[C@H](CO)NC(=O)CNC(=O)[C@H]([C@@H](C)O)NC(=O)[C@H](CO)NC1=O)C(=O)N[C@@H]([C@@H](C)O)C(=O)N[C@@H](CC(C)C)C(=O)N[C@@H](CO)C(=O)N[C@@H](CCCCN)C(=O)NCC(=O)N3)NC(=O)[C@H](CC(N)=O)NC(=O)[C@H](CCCCN)NC(=O)[C@H]([C@@H](C)O)NC2=O
- EC50 at 24 h [1]: 400 nM
- EC50 [2]: 92 nM
- EC50 [3]: 134 nM
- EC50 [4]: 27.8 nM
- EC50 [5]: 80.5 nM
- EC50 [6]: 11.1 nM
- EC50 [7]: 14.6 nM
- EC50 [8]: 124 nM
- EC50 [9]: Not Active
- EC50 [10]: 12.9 nM

Compound: CC[C@H](C)[C@@H]1NC(=O)[C@@H](NC(=O)CN)CSSC[C@@H]2NC(=O)[C@@H]3CSSC[C@@H](C(=O)N[C@@H](CC(N)=O)C(=O)N4C[C@@H](O)C[C@H]4C(=O)N4C[C@@H](O)C[C@H]4C(=O)N[C@@H](CC(N)=O)C(=O)N[C@@H](CCC(N)=O)C(=O)O)NC(=O)[C@H](Cc4cnc[nH]4)NC(=O)[C@H](Cc4ccccc4)NC(=O)[C@H](CC(N)=O)NC(=O)[C@H](Cc4c[nH]c5ccccc45)NC(=O)CNC(=O)[C@H](CSSC[C@H](NC(=O)[C@H](Cc4ccccc4)NC(=O)[C@H](CO)NC(=O)CNC(=O)[C@H]([C@@H](C)O)NC(=O)[C@H](CCCCN)NC1=O)C(=O)N[C@@H]([C@@H](C)O)C(=O)N[C@@H](CC(C)C)C(=O)N[C@@H](CO)C(=O)N[C@@H](CCCCN)C(=O)NCC(=O)N3)NC(=O)[C@H](CC(N)=O)NC(=O)[C@H](CCCCN)NC(=O)[C@H]([C@@H](C)O)NC2=O
- EC50 at 24 h [1]: 2800 nM
- EC50 [2]: 7.9 nM
- EC50 [3]: 24.3 nM
- EC50 [4]: 215 nM
- EC50 [5]: 97.2 nM
- EC50 [6]: 2.6 nM
- EC50 [7]: 46.4 nM
- EC50 [8]: 36.3 nM
- EC50 [9]: Not Active
- EC50 [10]: 106 nM

Compound: CC[C@H](C)[C@@H]1NC(=O)[C@@H](NC(=O)CN)CSSC[C@@H]2NC(=O)[C@@H]3CSSC[C@@H](C(=O)N[C@@H](CC(N)=O)C(=O)N4C[C@@H](O)C[C@H]4C(=O)N4C[C@@H](O)C[C@H]4C(=O)N[C@@H](CC(N)=O)C(=O)N[C@@H](CCC(N)=O)C(=O)O)NC(=O)[C@H](CCCCN)NC(=O)[C@H](Cc4ccccc4)NC(=O)[C@H](CC(N)=O)NC(=O)[C@H](Cc4c[nH]c5ccccc45)NC(=O)CNC(=O)[C@H](CSSC[C@H](NC(=O)[C@H](C(C)C)NC(=O)[C@H](CO)NC(=O)CNC(=O)[C@H]([C@@H](C)O)NC(=O)[C@H](C)NC1=O)C(=O)N[C@@H]([C@@H](C)O)C(=O)N[C@@H](CC(C)C)C(=O)N[C@@H](CO)C(=O)N[C@@H](CCCCN)C(=O)NCC(=O)N3)NC(=O)[C@H](CC(N)=O)NC(=O)[C@H](CCCCN)NC(=O)[C@H]([C@@H](C)O)NC2=O
- EC50 at 24 h [1]: 2900 nM
- EC50 [2]: 126 nM
- EC50 [3]: 97.9 nM
- EC50 [4]: 149 nM
- EC50 [5]: 1300 nM
- EC50 [6]: 87.2 nM
- EC50 [7]: 1150 nM
- EC50 [8]: 1360 nM
- EC50 [9]: Not Active
- EC50 [10]: 128 nM

Compound: CC[C@H](C)[C@@H]1NC(=O)[C@@H](NC(=O)CN)CSSC[C@@H]2NC(=O)[C@@H]3CSSC[C@@H](C(=O)N[C@@H](CC(N)=O)C(=O)N[C@H](CCCCN)C(=O)N4C[C@@H](O)C[C@H]4C(=O)N[C@@H](CC(N)=O)C(=O)N[C@@H](CCC(N)=O)C(=O)O)NC(=O)[C@H](Cc4cnc[nH]4)NC(=O)[C@H](Cc4ccccc4)NC(=O)[C@H](CC(N)=O)NC(=O)[C@H](Cc4c[nH]c5ccccc45)NC(=O)CNC(=O)[C@H](CSSC[C@H](NC(=O)[C@H](CCSC)NC(=O)[C@H](CO)NC(=O)CNC(=O)[C@H](C(C)C)NC(=O)[C@@H]4CCCN4C1=O)C(=O)N[C@@H]([C@@H](C)O)C(=O)N[C@@H](CC(C)C)C(=O)N[C@@H](CO)C(=O)N[C@@H](CC(N)=O)C(=O)NCC(=O)N3)NC(=O)[C@H](CC(N)=O)NC(=O)[C@H](CCCCN)NC(=O)[C@H]([C@@H](C)O)NC2=O
- EC50 at 24 h [1]: 6100 nM
- EC50 ([2]; oocyte): 172 nM
- EC50 ([3]; oocyte): 50.4 nM
- EC50 ([4]; oocyte): 156 nM
- EC50 ([5]; oocyte): 129 nM
- EC50 [6]: 9.5 nM
- EC50 ([7]; oocyte): 811 nM
- EC50 ([8]; oocyte): 148 nM
- EC50 [9]: Not Active
- EC50 ([10]; oocyte): 170 nM

Compound: CC[C@H](C)[C@@H]1NC(=O)[C@@H](NC(=O)CN)CSSC[C@@H]2NC(=O)[C@@H]3CSSC[C@@H](C(=O)N[C@@H](CC(N)=O)C(=O)N4C[C@@H](O)C[C@H]4C(=O)N4C[C@@H](O)C[C@H]4C(=O)N[C@@H](CC(N)=O)C(=O)N[C@@H](CCC(N)=O)C(=O)O)NC(=O)[C@H](CCCCN)NC(=O)[C@H](Cc4ccccc4)NC(=O)[C@H](CC(N)=O)NC(=O)[C@H](Cc4c[nH]c5ccccc45)NC(=O)CNC(=O)[C@H](CSSC[C@H](NC(=O)CNC(=O)[C@H](CO)NC(=O)CNC(=O)[C@H]([C@@H](C)O)NC(=O)[C@H](CCCCN)NC1=O)C(=O)N[C@@H]([C@@H](C)O)C(=O)N[C@@H](CC(C)C)C(=O)N[C@@H](CO)C(=O)N[C@@H](CCCCN)C(=O)NCC(=O)N3)NC(=O)[C@H](CC(N)=O)NC(=O)[C@H](CCCCN)NC(=O)[C@H]([C@@H](C)O)NC2=O
- EC50 at 24 h [1]: 4700 nM
- EC50 [2]: 126 nM
- EC50 [3]: 138 nM
- EC50 [4]: 108 nM
- EC50 [5]: 102 nM
- EC50 [6]: 97.5 nM
- EC50 [7]: 150 nM
- EC50 [8]: 92.8 nM
- EC50 [9]: Not Active
- EC50 [10]: 139 nM

Compound: CC[C@H](C)[C@@H]1NC(=O)[C@@H](NC(=O)CN)CSSC[C@@H]2NC(=O)[C@@H]3CSSC[C@@H](C(=O)N[C@@H](CC(N)=O)C(=O)N4C[C@@H](O)C[C@H]4C(=O)N4C[C@@H](O)C[C@H]4C(=O)N[C@@H](CC(N)=O)C(=O)N[C@@H](CCC(N)=O)C(=O)O)NC(=O)[C@H](Cc4cnc[nH]4)NC(=O)[C@H](Cc4ccccc4)NC(=O)[C@H](CC(N)=O)NC(=O)[C@H](Cc4c[nH]c5ccccc45)NC(=O)CNC(=O)[C@H](CSSC[C@H](NC(=O)[C@H](Cc4ccccc4)NC(=O)[C@H](CO)NC(=O)CNC(=O)[C@H]([C@@H](C)O)NC(=O)[C@H](C)NC1=O)C(=O)N[C@@H]([C@@H](C)O)C(=O)N[C@@H](CC(C)C)C(=O)N[C@@H](CO)C(=O)N[C@@H](CCCCN)C(=O)NCC(=O)N3)NC(=O)[C@H](CC(N)=O)NC(=O)[C@H](CCCCN)NC(=O)[C@H]([C@@H](C)O)NC2=O
- EC50 at 24 h [1]: 400 nM
- EC50 [2]: 102 nM
- EC50 [3]: 156 nM
- EC50 [4]: 133 nM
- EC50 [5]: 73 nM
- EC50 [6]: 7.8 nM
- EC50 [7]: 15.4 nM
- EC50 [8]: 66.9 nM
- EC50 [9]: Not Active
- EC50 [10]: 9.4 nM
